According to ChEMBL document CHEMBL4422698, “Wortmannin and Wortmannine Analogues from an Undescribed Niesslia sp” (2019):
Converted amounts (≈) assume the structure as drawn. The source made the active and inactive calls. The rule behind the calls is not given here.

Tests used:
Candida albicans [1] = experiment: Antifungal activity against Candida albicans ATCC 10231 assessed as zone of inhibition at 50 ug/disk by disk diffusion method; assay type: functional; conditions: for zone of inhibition at 50 µg/disc: read-out: IZ
Outline: (§1)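 Agar disk diffusion zone-of-inhibition assay on C. albicans ATCC 10231, C. neoformans H99 and S. aureus ATCC 43330, run per NCCLS recommendations. Compound applied at 50 μg/disk, amphotericin B control at 25 μg/disk. Inhibition zone diameter recorded in mm.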

Cryptococcus neoformans [2] = experiment: Antifungal activity against Cryptococcus neoformans H99 assessed as zone of inhibition at 50 ug/disk by disk diffusion method; assay type: functional; conditions: for zone of inhibition at 50 µg/disc: var grubii H99, read-out: IZ; for inhibition zone (IZ): var grubii H99; outline: as §1
Staphylococcus aureus = experiment: Antibacterial activity against Staphylococcus aureus ATCC 43330 assessed as zone of inhibition at 50 ug/disk by disk diffusion method; assay type: functional, organism-based; outline: as §1
Candida albicans [3] = experiment: Antifungal activity against Candida albicans ATCC 10231 measured after 48 hrs by broth microdilution method; assay type: functional; conditions: ATCC 10231, 48 h
Outline: (§2)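 NCCLS serial broth microdilution in RPMI-1640 with 0.165 M MOPS, pH 7.0. Compounds dissolved in DMSO and serially diluted in the medium. MIC-50 taken spectrophotometrically as the lowest concentration giving 50% growth inhibition versus the untreated control. Read at 48 h for C. albicans and A. fumigatus, 72 h for C. neoformans.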

Aspergillus fumigatus = experiment: Antifungal activity against Aspergillus fumigatus measured after 48 hrs by broth microdilution method; assay type: functional; outline: as §2
Candida albicans [4] = experiment: Antifungal activity against Candida albicans ATCC 10231 at 25 uM measured after 24 hrs
Cryptococcus neoformans [5] = experiment: Antifungal activity against Cryptococcus neoformans H99 measured after 72 hrs by broth microdilution method; assay type: functional; conditions: var grubii H99 ; outline: as §2
[6] = test system: Schizosaccharomyces pombe; experiment: Ratio of MIC50 for Schizosaccharomyces pombe isolate MJ1682 harboring efflux mutant to MIC50 for Schizosaccharomyces pombe SAK1; assay type: functional
Outline: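 S. pombe efflux mutant MJ1682 (caf5::bsdR pap1-del pmd1-del mfs1-del bfr1-del) and wild-type SAK1 grown in YES medium for 72 h with serially diluted compound. Viability read on a plate reader with Alamar Blue, itraconazole as positive control. Ratio of the MIC50 of the mutant to that of the wild type.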

Cryptococcus neoformans [7] = experiment: Antifungal activity against Cryptococcus neoformans H99 assessed as zone of inhibition at 25 ug/disk by disk diffusion method; assay type: functional; conditions: var grubii H99, read-out: IZ; outline: as §1
Candida albicans [8] = experiment: Antifungal activity against Candida albicans ATCC 10231 assessed as zone of inhibition at 25 ug/disk by disk diffusion method; assay type: functional; conditions: read-out: IZ

| SMILES | inhibition zone (IZ) (Staphylococcus aureus) | inhibition zone (IZ) (Candida albicans [1]) | inhibition zone (IZ) (Cryptococcus neoformans [2]) | also measured |
| --- | --- | --- | --- | --- |
| COC[C@H]1OC(=O)c2coc3c2[C@@]1(C)C1=C(C3=O)[C@@H]2CCC(=O)[C@@]2(C)C[C@H]1OC(=O)C(C)C | inactive | – | – | zone of inhibition at 50 µg/disc (Candida albicans [1]): 25 mm; zone of inhibition at 50 µg/disc (Cryptococcus neoformans [2]): 13 mm |
| CCC(C)C(=O)O[C@@H]1C[C@]2(C)C(=O)CC[C@H]2C2=C1[C@]1(C)c3c(coc3C2=O)C(=O)O[C@@H]1COC (stereo not given in full) | inactive | – | – | MIC50 (Candida albicans [3]): 200 µM (≈ 94.1 µg/mL); MIC50 (Aspergillus fumigatus): 200 µM (≈ 94.1 µg/mL); Activity (Candida albicans [4]): Active; zone of inhibition at 50 µg/disc (Candida albicans [1]): 25 mm; zone of inhibition at 50 µg/disc (Cryptococcus neoformans [2]): 16 mm; MIC50 (Cryptococcus neoformans [5]): 100 µM (≈ 47.1 µg/mL); Ratio [6]: 0.1 |
| C[C@@H]1[C@H](O)[C@@H](C)/C=C/C=C/C=C/C=C/C=C/C=C/C=C/[C@H](O[C@@H]2O[C@H](C)[C@@H](O)[C@H](N)[C@@H]2O)C[C@@H]2O[C@](O)(C[C@@H](O)C[C@@H](O)[C@H](O)CC[C@@H](O)C[C@@H](O)CC(=O)O[C@H]1C)C[C@H](O)[C@H]2C(=O)O [AMPHOTERICIN B] | – | – | – | zone of inhibition at 25 µg/disc (Cryptococcus neoformans [7]): 13 mm; zone of inhibition at 25 µg/disc (Candida albicans [8]): 10 mm |
| CCC(C)C(=O)O[C@@H]1C[C@]2(C)C(=O)CC[C@H]2C2=C1[C@@]1(C)[C@@H](COC)OC(=O)[C@@H]3[C@@H](O)NC(=O)[C@@]31C2=O (stereo not given in full) | inactive | inactive | inactive | – |
| CCC(C)C(=O)O[C@@H]1C[C@]2(C)C(=O)CC[C@H]2C2=C1[C@@]1(C)[C@@H](COC)OC(=O)[C@@H]3[C@H](O)NC(=O)[C@@]31C2=O (stereo not given in full) | inactive | inactive | inactive | – |
| COC[C@H]1OC(=O)[C@@H]2[C@@H](O)NC(=O)[C@@]23C(=O)C2=C([C@H](OC(=O)C(C)C)C[C@]4(C)C(=O)CC[C@@H]24)[C@@]13C | inactive | inactive | inactive | – |
| COC[C@H]1OC(=O)[C@@H]2[C@H](O)NC(=O)[C@@]23C(=O)C2=C([C@H](OC(=O)C(C)C)C[C@]4(C)C(=O)CC[C@@H]24)[C@@]13C | inactive | inactive | inactive | – |
